Screens (PubChem)
GASC-1 inh – inhibitors of GASC-1 histone demethylase, primary screen, biochemical, fluorescence, DELFIA europium; Lysine-specific demethylase 4C (Homo sapiens), Q9H3R0; GST-JMJD2C(1-420) H3K9me3 demethylation; inhibition, % at 2.35 µM; 330,000 tested, 0.069% active;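 active = more than half of a compound's replicate wells show inhibition beyond 50%, single wells judged on their own value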;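 also: signal counts dimethyl H3K9 product captured on neutravidin plate; 0% = median of DMSO wells and 100% = 0.3 times that DMSO median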
Target sequence (Q9H3R0 1-420 limits assumed): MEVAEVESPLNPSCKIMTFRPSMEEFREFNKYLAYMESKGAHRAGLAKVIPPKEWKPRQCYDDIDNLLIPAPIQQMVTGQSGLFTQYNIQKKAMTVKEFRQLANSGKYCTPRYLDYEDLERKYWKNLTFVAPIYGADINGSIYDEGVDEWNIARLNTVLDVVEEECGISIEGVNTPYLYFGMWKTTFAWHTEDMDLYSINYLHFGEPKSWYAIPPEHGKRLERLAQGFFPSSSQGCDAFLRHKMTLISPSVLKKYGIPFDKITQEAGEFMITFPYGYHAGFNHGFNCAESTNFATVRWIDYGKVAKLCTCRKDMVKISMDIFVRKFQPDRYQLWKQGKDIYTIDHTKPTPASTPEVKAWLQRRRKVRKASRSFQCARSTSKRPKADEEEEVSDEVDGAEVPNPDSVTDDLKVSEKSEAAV
SMARCA2 activ – SMARCA2 (BRM) function activators, primary screen, cell-based, luminescence, high throughput | MG213 cells, MMTV-luciferase reporter, dexamethasone, overnight | activation, % at 9.1 µM | 370,000 tested, 1% active | AID 652017, 2013; in the data active = activation above about 7.8%;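 also: 0% = vehicle wells and 100% = reference activator wells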
NR2E3 ag-1 – inhibitors of NR2E3-RetCOR corepressor binding, primary screen, NR2E3 agonist project, biochemical, TR-FRET, GST-NR2E3, biotin-RetCOR. inhibition of corepressor binding, % at 4.78 µM. 320,000 tested, 0.12% active. AID 2300, 2010. 1536-well. Photoreceptor-specific nuclear receptor (Homo sapiens), Q9Y5X4;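 active = percent inhibition above the cutoff of mean plus 3 SD of all tested compounds, set per screening campaign, cut at about 20% in these data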;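 also: 0% = DMSO wells and 100% = biotin wells as full block of FRET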
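System: GST-tagged NR2E3 plus biotinylated RetCOR corepressor; Buffer or medium: pH 7.5 Tris-based buffer; Probe or stimulus: RetCOR corepressor, biotinylated, 7 nM; Doses: compound at 4.8 µM, single dose; Schedule: 5 h incubation at 4 °C; Technique: time-resolved FRET; Evaluation: percent inhibition of TR-FRET ratio; Replication: one well per compound, singlicate testing.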
DAX1 inh-1 – DAX1 (NR0B1) inhibitors on StAR promoter, primary screen, cell-based, luminescence, SF-1 (NR5A1), full-length DAX-1. HEK293T StAR-luciferase reporter, SF-1/DAX-1 repression relief. inhibition, % at 6.8 µM. 370,000 tested, 1.1% active;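 active = inhibition above the mean over all tested compounds plus 3 SD, cut at about 3.6% in these data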;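 also: 0% = DAX-1 cells with DMSO and 100% = cells lacking DAX-1 with DMSO; higher inhibition means more luminescence from relief of DAX-1 repression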
NR2E3 ag-2 – NR2E3 agonists in two-hybrid cells, primary screen, cell-based, luminescence, CHO-S, Gal4-NCOR/VP16-NR2E3; Photoreceptor-specific nuclear receptor (Homo sapiens), Q9Y5X4; luciferase; inhibition of corepressor binding, % at 3.98 µM; 360,000 tested, 0.35% active;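 active = inhibition above the mean of all tested compounds plus 3 SD, cut at about 70% in these data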;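 also: 0% = DMSO with NR2E3 transfected cells and 100% = cells lacking NR2E3 construct; higher means lower luciferase signal from less NR2E3 corepressor binding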
DAX1 inh-2 – DAX1 (NR0B1) inhibitors, primary screen, cell-based, HEK293, Gal4-DAX1, luciferase luminescence. HEK293 Gal4-DAX1 luciferase reporter. Nuclear receptor subfamily 0 group B member 1 (Homo sapiens), P51843. AID 504766, 2011. 340,000 tested, 0.99% active. inhibition, % at 6.75 µM;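 active = inhibition above the mean over all tested compounds plus 3 SD, cut at about 4.2% in these data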;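 also: 0% = DAX1-transfected cells with DMSO and 100% = empty-vector control cells with DMSO; inhibition shows as a rise in luminescence from relieved DAX1 repression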
* hit, by the source's call; . = no result given. An excerpt weighted towards active compounds, which were near 3.2% of everything screened.

SMILES | GASC-1 inh | SMARCA2 activ | NR2E3 ag-1 | DAX1 inh-1 | NR2E3 ag-2 | DAX1 inh-2
COC(=O)[C@@]12CCCCC=C1N(CCc1ccc(Cl)cc1)C(=O)[C@H]2CC(=O)NCCC(C)C | . | -1.7 | . | -1.5 | . | .
O=C(O)CC(NNC(=O)c1ccccc1)C(=O)Nc1ccc([N+](=O)[O-])cc1 (stereo not drawn) | 0.0 | -0.8 | -0.2 | 0.9 | -20.8 | 8.4*
Cc1ccc(C(=O)N2CCc3ccccc32)o1 | 7.3 | 2.9 | 1.9 | 3.8* | -61.1 | 1.0
O=C(Nc1ccc2c(c1)OCCO2)c1ccc(Cl)c(Cl)c1 | -9.4 | 3.2 | -3.2 | 2.1 | -35.8 | 7.0*
CC(C)CNC(=O)C1CSCCS(=O)(=O)N1Cc1ccccc1 (stereo not drawn) | . | -5.3 | . | -1.0 | . | .
COc1ccc(NC(=O)c2cc(C)nn2-c2ccccc2)cc1 | 23.9 | 0.1 | -0.3 | -0.1 | -50.8 | 0.1
COC(=O)[C@]1(CNS(=O)(=O)c2ccc(F)cc2)CC(=O)N(C)[C@@H]1c1ccccc1 | . | -1.3 | . | -0.1 | . | .
Cc1ccccc1-c1ccc(/C=C2/SC(N3CCOCC3)=NC2=O)o1 | -47.3 | -2.3 | -3.6 | 0.1 | 12.6 | 5.4*
O=C(NNC(=S)Nc1ccccc1)c1ccc(O)cc1 | -2.0 | 5.8 | 3.9 | 3.4 | -105.3 | 6.0*
O=C(OCc1nnc(-c2ccccc2)o1)C12CC3CC(CC(Br)(C3)C1)C2 | 0.9 | 2.7 | . | 0.8 | -22.9 | 4.8*
CCOC(=O)NN1C(=O)c2ccccc2NC1c1ccc(OC)c(OC)c1 (stereo not drawn) | 5.2 | 3.9 | 4.0 | -0.3 | -30.7 | 4.6*
CCN1CCN(C(=O)C2=CC(c3ccc(OC)cc3)=NS(=O)(=O)N2C)CC1 | 0.3 | 2.3 | -0.8 | 0.4 | -10.1 | 0.8
Cc1cccc2cc3ccccc3nc12 | -0.8 | -2.9 | -4.0 | -0.4 | -12.3 | -0.2
O=[N+]([O-])c1ccc(OCCCCCN2CCOCC2)cc1 | 14.5 | 3.5 | 1.5 | 0.3 | 4.3 | 5.0*
COCC(=O)Nc1ccc(S(=O)(=O)Nc2onc(C)c2C)cc1 | . | -0.6 | . | -0.6 | -32.0 | 0.5
CCc1cc2ccccc2nc1Cl | -21.9 | -0.7 | 0.3 | 0.3 | 12.2 | 6.1*
CC(=O)N(C)C1=C(N2CCOCC2)C(=O)c2ccccc2C1=O | 98.7* | . | -9.1 | . | -12.7 | -5.3
CCOC(=O)N1CCN(C(=O)C[C@@H]2C(=O)N3CCCC4=C3[C@@]2(C(=O)OC)CCCC4)CC1 | . | 0.2 | . | -1.3 | . | .
CC(=O)Nc1ccc(S(=O)(=O)NCC2CCCO2)cc1 (stereo not drawn) | 3.0 | 3.7 | 0.7 | -0.5 | -10.7 | 5.1*
O=C(Nc1nc2c(F)cc(F)cc2s1)C1CCN(C(=O)c2ccc(F)cc2)CC1 | -0.2 | 5.3 | -2.4 | 4.0* | -71.1 | 2.3
Cc1cccc(-c2nc(CNC(=O)c3ccco3)cs2)c1 | -3.3 | 0.9 | 0.3 | 2.2 | -31.7 | 0.3
Cc1ccc(N(CC(=O)N2CCCCC2)S(=O)(=O)c2ccc(C)cc2)cc1 | 3.8 | -0.6 | -1.7 | -1.1 | -19.0 | 4.6*
CN(C)c1ccc(N=Nc2ccccc2Br)cc1 | 5.6 | 6.0 | -1.2 | 3.0 | -134.4 | 0.2
CC(C)(C)OC(=O)/C=C/[C@H](CCCCl)Sc1ccc(C(C)(C)C)cc1 | . | -4.7 | . | -3.1 | . | .
CCOP(=O)(OCC)C(NC(=O)c1ccc(OC)cc1)c1ccccc1 (stereo not drawn) | -8.2 | -1.3 | 2.1 | 0.6 | -0.6 | 4.3*
CCN1CCN(C(=O)C(C)Sc2nnc3nc(C)cc(C)n23)CC1 (stereo not drawn) | 3.7 | -2.1 | 2.7 | 0.3 | 10.9 | 1.1
CCn1c2ccccc2c2cc(C=NNC(=O)c3ccoc3C)ccc21 | . | 0.1 | . | -2.2 | . | .
S=C(NCCc1ccccc1)NCCc1ccccc1 | -7.8 | 6.5 | -0.2 | 1.4 | -86.0 | 1.1
